ChEMBL document CHEMBL1143007, “Synthesis and evaluation of 4/5-hydroxy-2,3-diaryl(substituted)-cyclopent-2-en-1-ones as cis-restricted analogues of combretastatin A-4 as novel anticancer agents” (J Med Chem, 2007)
Values after ≈ are worked out from the molar mass of the structure shown.

Columns and labels:
[1] = tested on: MIA PaCa-2; assay: Cytotoxicity against human MiaPaCa2 cells after 72 hrs by MTT assay; type: cell-based; details: Homo sapiens, MIA PaCa-2, 72 h; read-out: IC50
Method in brief: (§1)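 MTT assay. Cells seeded at 5000-10 000 per well and incubated at 37 °C in CO₂ with compound at 1-100 µg/mL in triplicate wells for 72 h, then MTT added. Absorbance read at 540 nm; % cytotoxicity = 100 × (1 − treated/control). IC50 obtained by nonlinear regression; NA means IC50 above 100 µg/mL.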

[2] = tested on: HT-29; assay: Cytotoxicity against human HT29 cells after 72 hrs by MTT assay; type: cell-based; details: Homo sapiens, HT-29, 72 h; read-out: IC50; method in brief: as §1
[3] = tested on: L132; assay: Cytotoxicity against human L132 cells after 72 hrs by MTT assay; type: cell-based; details: Homo sapiens, L132, 72 h; read-out: IC50; method in brief: as §1
[4] = Cytotoxicity against human PA1 cells after 72 hrs by MTT assay; type: cell-based, PA-1; details: Homo sapiens, PA-1, 72 h; read-out: IC50; method in brief: as §1
[5] = tested on: DU-145; assay: Cytotoxicity against human DU145 cells after 72 hrs by MTT assay; type: cell-based; details: Homo sapiens, DU-145, 72 h; read-out: IC50; method in brief: as §1
[6] = tested on: KB; assay: Cytotoxicity against human KB cells after 72 hrs by MTT assay; type: cell-based; details: Homo sapiens, KB, 72 h; read-out: IC50; method in brief: as §1
[7] = Cytotoxicity against human Hep2 cells after 72 hrs by MTT assay; type: cell-based, HEp-2; details: Homo sapiens, HEp-2, 72 h; read-out: IC50; method in brief: as §1
[8] = tested on: HEK293; assay: Cytotoxicity against human HEK293 cells after 72 hrs by MTT assay; type: cell-based; details: Homo sapiens, HEK293, 72 h; read-out: IC50; method in brief: as §1
[9] = Cytotoxicity against human ECV304 cells after 72 hrs by MTT assay; type: cell-based, ECV-304; details: Homo sapiens, ECV-304, 72 h; read-out: IC50; method in brief: as §1

SMILES	IC50 [1] [µg/mL]	IC50 [2] [µg/mL]	IC50 [3] [µg/mL]	IC50 [4] [µg/mL]	IC50 [5] [µg/mL]	IC50 [6] [µg/mL]	IC50 [7] [µg/mL]	IC50 [8] [µg/mL]	IC50 [9] [µg/mL]
CC(=O)OC1C/C(=N/O)C(c2ccccc2)=C1c1ccccc1 (stereo not given)	4.5 (≈ 14.6 µM)	> 100	> 100	> 100	> 100	9 (≈ 29.3 µM)	> 100	92.3 (≈ 300 µM)	> 100
COc1ccc(C2=C(c3cc(OC)c(OC)c(OC)c3)C(=O)CC2O[Si](C)(C)C(C)(C)C)cc1O (stereo not given)	55 (≈ 110 µM)	38 (≈ 75.9 µM)	< 1	14 (≈ 28 µM)	75 (≈ 150 µM)	6.5 (≈ 13 µM)	14.5 (≈ 29 µM)	42 (≈ 83.9 µM)	30 (≈ 59.9 µM)
COc1cc(C2=C(c3ccc(SC)cc3)CC(O)/C2=N/O)cc(OC)c1OC (stereo not given)	40 (≈ 99.6 µM)	36 (≈ 89.7 µM)	> 100	25.3 (≈ 63 µM)	2.5 (≈ 6.23 µM)	15 (≈ 37.4 µM)	< 1	27 (≈ 67.3 µM)	57 (≈ 142 µM)
C=CCOc1cc(C2=C(c3cc(OC)c(OC)c(OC)c3)C(=O)C(O)C2)ccc1OC (stereo not given)	> 100	> 100	> 100	> 100	> 100	> 100	> 100	> 100	> 100
COc1ccc(C2=C(c3cc(OC)c(OC)c(OC)c3)/C(=N\O)CC2OC(C)=O)cc1O (stereo not given)	< 1	< 1	< 1	< 1	23 (≈ 51.9 µM)	< 1	> 100	> 6.06	> 100
COc1ccc(OC)c(C2=C(c3cc(OC)c(OC)c(OC)c3)/C(=N\O)CC2O[Si](C)(C)C(C)(C)C)c1 (stereo not given)	1 (≈ 1.89 µM)	50 (≈ 94.4 µM)	> 100	8.5 (≈ 16 µM)	> 100	> 100	7 (≈ 13.2 µM)	7 (≈ 13.2 µM)	6 (≈ 11.3 µM)
COc1ccc(C2=C(c3cc(OC)c(OC)c(OC)c3)C(=O)CC2O[Si](C)(C)C(C)(C)C)cc1OC (stereo not given)	> 100	> 100	> 100	> 100	> 100	> 100	> 100	> 100	> 100
COc1ccc(C2=C(c3cc(OC)c(OC)c(OC)c3)/C(=N\O)C(OC(C)=O)C2)cc1 (stereo not given)	< 1	1 (≈ 2.34 µM)	–	< 1	> 100	69 (≈ 161 µM)	100 (≈ 234 µM)	25.6 (≈ 59.9 µM)	> 100
COc1ccc(C2=C(c3cc(OC)c(OC)c(OC)c3)CC(O[Si](C)(C)C(C)(C)C)C2=O)cc1[N+](=O)[O-] (stereo not given)	> 100	> 100	> 100	> 100	> 100	> 100	> 100	> 100	> 100
COc1cc(C2=C(c3cc(C)c(OC)c(C)c3)C(OC(C)=O)C/C2=N/O)cc(OC)c1OC (stereo not given)	> 100	> 100	> 100	> 100	> 100	> 100	> 100	> 100	> 100
COc1ccc(C2=C(c3cc(OC)c(OC)c(OC)c3)C(=O)C(OC(C)=O)C2)cc1O (stereo not given)	18.5 (≈ 43.2 µM)	< 1	6 (≈ 14 µM)	6 (≈ 14 µM)	> 100	35 (≈ 81.7 µM)	> 100	92 (≈ 215 µM)	> 100
COc1ccc(C2=C(c3cc(OC)c(OC)c(OC)c3)/C(=N\O)C(O)C2)cc1O (stereo not given)	> 100	69 (≈ 172 µM)	81 (≈ 202 µM)	26 (≈ 64.8 µM)	10 (≈ 24.9 µM)	90 (≈ 224 µM)	20 (≈ 49.8 µM)	> 100	> 100
C=CCOc1cc(C2=C(c3cc(OC)c(OC)c(OC)c3)/C(=N\O)C(O)C2)ccc1OC (stereo not given)	> 100	> 100	> 100	> 100	> 100	> 100	> 100	> 100	> 100
CCOC(=O)COc1ccc(C2=C(c3cc(OC)c(OC)c(OC)c3)C(=O)CC2O)cc1 (stereo not given)	> 100	> 100	> 100	> 100	> 100	> 100	> 100	> 100	> 100
COc1ccc(C2=C(c3cc(OC)c(OC)c(OC)c3)C(=O)C(OC(C)=O)C2)cc1 (stereo not given)	< 1	< 1	> 100	< 1	> 100	72 (≈ 175 µM)	18 (≈ 43.6 µM)	–	18 (≈ 43.6 µM)
COc1ccc(C2=C(c3cc(OC)c(OC)c(OC)c3)C(=O)C(OC(C)=O)C2)cc1F (stereo not given)	39.5 (≈ 91.8 µM)	< 1	< 1	> 100	16 (≈ 37.2 µM)	33 (≈ 76.7 µM)	< 1	59 (≈ 137 µM)	41 (≈ 95.3 µM)
COc1ccc(C2=C(c3cc(OC)c(OC)c(OC)c3)C(=O)C(O)C2)cc1OC(C)C (stereo not given)	> 100	> 100	> 100	> 100	> 100	> 100	> 100	> 100	> 100
COCOc1cc(C2=C(c3cc(OC)c(OC)c(OC)c3)C(=O)CC2O[Si](C)(C)C(C)(C)C)ccc1OC (stereo not given)	50 (≈ 91.8 µM)	43 (≈ 78.9 µM)	32 (≈ 58.7 µM)	13.5 (≈ 24.8 µM)	34 (≈ 62.4 µM)	33 (≈ 60.6 µM)	12 (≈ 22 µM)	> 100	40 (≈ 73.4 µM)
COc1cc(C2=C(c3cc(C)c(OC)c(C)c3)C(O[Si](C)(C)C(C)(C)C)CC2=O)cc(OC)c1OC (stereo not given)	–	10 (≈ 19.5 µM)	> 100	32 (≈ 62.4 µM)	> 100	40 (≈ 78 µM)	26 (≈ 50.7 µM)	29 (≈ 56.6 µM)	15 (≈ 29.3 µM)
COc1ccc(C2=C(c3cc(OC)c(OC)c(OC)c3)C(=O)C(OC(C)=O)C2)cc1NC=O (stereo not given)	2 (≈ 4.39 µM)	< 1	2 (≈ 4.39 µM)	5 (≈ 11 µM)	> 100	8 (≈ 17.6 µM)	3.27 (≈ 7.18 µM)	4.16 (≈ 9.13 µM)	–
COc1ccc(C2=C(c3cc(OC)c(OC)c(OC)c3)C(=O)CC2O)cc1 (stereo not given)	> 100	15 (≈ 40.5 µM)	10 (≈ 27 µM)	3.38 (≈ 9.13 µM)	18.7 (≈ 50.5 µM)	–	> 100	10 (≈ 27 µM)	> 100
COc1cc(C2=C(c3ccc(OCC(=O)[O-])cc3)C(O)CC2=O)cc(OC)c1OC.[Na+] (stereo not given)	> 100	–	–	–	> 100	> 100	> 100	> 100	–
COc1ccc(C2=C(c3cc(OC)c(OC)c(OC)c3)/C(=N\O)CC2O[Si](C)(C)C(C)(C)C)cc1OC (stereo not given)	15 (≈ 28.3 µM)	20 (≈ 37.8 µM)	60 (≈ 113 µM)	–	60 (≈ 113 µM)	15 (≈ 28.3 µM)	32 (≈ 60.4 µM)	70 (≈ 132 µM)	36 (≈ 68 µM)
COc1ccc(C2=C(c3cc(OC)c(OC)c(OC)c3)/C(=N\O)CC2O)cc1 (stereo not given)	> 100	15 (≈ 38.9 µM)	11 (≈ 28.5 µM)	2.35 (≈ 6.1 µM)	34.2 (≈ 88.9 µM)	–	> 100	> 100	> 100
